Results reported in ChEMBL document CHEMBL3396970, “Synthesis and biological evaluation of novel 2,3-disubstituted quinoxaline derivatives as antileishmanial and antitrypanosomal agents” (Eur J Med Chem, 2015).

Columns and labels:
[1] = test system: Leishmania amazonensis; test: Antileishmanial activity against promastigote stage of Leishmania amazonensis WHOM/BR/75/JOSEFA after 72 hrs by hemocytometry; assay type: functional, organism-based
[2] = Selectivity ratio of CC50 for mouse J774A1 cells to IC50 for promastigote stage of Leishmania amazonensis WHOM/BR/75/JOSEFA; assay type: ADME, cell-based, J774.A1; details: read-out: Ratio CC50/IC50
[3] = test system: Trypanosoma cruzi; test: Antitrypanosomal activity against epimastigote stage of Trypanosoma cruzi Y after 96 hrs by hemocytometry; assay type: functional, organism-based
Procedure, shortened: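 Log-phase parasites (promastigotes 3-day, Warren's medium + 10% FBS, 25°C; epimastigotes 4-day, LIT + 10% FBS, 28°C) seeded at 1 × 10^6 cells/mL with compound (0.1-100 µM; DMSO ≤1%). Promastigotes read at 72 h, epimastigotes at 96 h, by hemocytometer counting. IC50 by nonlinear regression.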

[4] = Selectivity ratio of CC50 for monkey LLC-MK2 cells to IC50 for epimastigote stage of epimastigote stage of Trypanosoma cruzi Y; assay type: ADME, cell-based; details: read-out: Ratio CC50/IC50
[5] = test system: Trypanosoma cruzi; test: Antitrypanosomal activity against trypomastigote stage of Trypanosoma cruzi Y infected in monkey LLC-MK2 cells after 96 hrs by Pizzi-Brener method; assay type: functional, organism-based
[6] = Selectivity ratio of CC50 for monkey LLC-MK2 cells to EC50 for trypomastigote stage of Trypanosoma cruzi Y; assay type: ADME, cell-based; details: read-out: Ratio CC50/EC50
[7] = Selectivity ratio of CC50 to IC50 for promastigote stage of Leishmania amazonensis WHOM/BR/75/JOSEFA; parameters: reference not given here
[8] = Selectivity ratio of CC50 for monkey LLC-MK2 cells to IC50 for epimastigote stage of epimastigote stage of Trypanosoma cruzi Y

Structure (SMILES)	IC50 [1] [µM]	IC50 [3] [µM]	EC50 [5] [µM]	selectivity ratio [2]	selectivity ratio [4]	selectivity ratio [6]	selectivity ratio [7]	selectivity ratio [8]
CS/C(=C/[N+](=O)[O-])Nc1ccc(N(C)C)cc1	52.8	31.8	35	18.9	6.6	6	18.9	6.6
c1ccc(-c2nc3ccccc3nc2-c2ccc(OCCN3CCCCC3)cc2)cc1	1.9	21.4	20.3	29.6	1.8	1.8	29.6	1.8
COc1ccc2nc(SC)c(NCC(C)C)nc2c1	26.9	95.7	> 50	4.7	0.7	–	4.7	0.7
CCCCNc1nc2cc(Br)ccc2nc1SC	25.2	41.8	> 50	5.1	0.9	–	5.1	0.9
CCCCNc1nc2cc(Cl)ccc2nc1SC	24.4	63.6	> 50	4.6	1	–	4.6	1
COc1ccc2nc(-c3ccccc3)c(NCCN3CCCCC3)nc2c1	50.3	47.6	> 50	0.9	3.8	–	0.9	3.8
CCCCNc1nc2ccc(OC)cc2nc1NCc1ccccc1	13.6	38.4	> 50	3.6	0.6	–	3.6	0.6

Second part, led by results:

IC50 [1] [µM]	IC50 [3] [µM]	EC50 [5] [µM]	Structure (SMILES)	selectivity ratio [2]	selectivity ratio [4]	selectivity ratio [6]	selectivity ratio [7]	selectivity ratio [8]
2.9	3.1	9.8	COc1ccc2nc(S(C)(=O)=O)c(Cl)nc2c1	7.6	7.5	2.4	7.6	7.5
27.1	79.6	> 50	COc1ccc2nc(SC)c(NCCC(C)C)nc2c1	3.3	0.7	–	3.3	0.7
27.6	69.9	> 50	COc1ccc2nc(NCC(C)C)c(SC)nc2c1	6.7	1	–	6.7	1
35.9	25.2	> 50	COc1ccc2nc(N(C)C)c(S(C)(=O)=O)nc2c1	4.5	6.8	–	4.5	6.8
2.9	4.4	15.7	CCCCNc1nc2ccccc2nc1S(C)(=O)=O	11.4	5.5	1.5	11.4	5.5
69.2	90.9	> 50	COc1ccc2nc(S(C)(=O)=O)c(NCCO)nc2c1	3.7	2.6	–	3.7	2.6
21.2	38	22.9	COc1ccc2nc(S(C)(=O)=O)c(NCCC(C)C)nc2c1	5	2.6	4.2	–	–
36.2	49.5	> 50	CCCCNc1nc2cc(OC)ccc2nc1Cl	4.4	7.9	–	4.4	7.9
20.9	29.4	> 50	CCCCNc1nc2ccc(OC)cc2nc1NCCCC	4.3	3.2	–	4.3	3.2
